From ChEMBL document CHEMBL3576830, “Exploiting the Polypharmacology of ß-Carbolines to Disrupt O. volvulus Molting” (ACS Med Chem Lett, 2015) come the findings set out here.

Calls of active or inactive are those of the source. No cut-off for these calls is given here.

Series [1] concerns HEK-293T. The series is described as follows: Mitochondrial uncoupling activity in HEK293T/17 cells at 50 uM after 30 mins by TMRE staining-based fluorescence assay. The format is functional, cell-based. The conditions noted are these: Homo sapiens. In short, it runs like this:
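HEK 293T/17 cells incubated with 50 μM compound, then stained with TMRE to detect mitochondrial membrane depolarization, read in a microplate fluorescence assay. Reported as mean fluorescence intensity ± SD (n = 3). Unstained cells served as negative control and 0.5% DMSO as positive control. CCCP served as reference protonophore.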

Series [2] has as its target T1, Endochitinase (Brugia malayi) (UniProt P29030).
T1 sequence (whole entry): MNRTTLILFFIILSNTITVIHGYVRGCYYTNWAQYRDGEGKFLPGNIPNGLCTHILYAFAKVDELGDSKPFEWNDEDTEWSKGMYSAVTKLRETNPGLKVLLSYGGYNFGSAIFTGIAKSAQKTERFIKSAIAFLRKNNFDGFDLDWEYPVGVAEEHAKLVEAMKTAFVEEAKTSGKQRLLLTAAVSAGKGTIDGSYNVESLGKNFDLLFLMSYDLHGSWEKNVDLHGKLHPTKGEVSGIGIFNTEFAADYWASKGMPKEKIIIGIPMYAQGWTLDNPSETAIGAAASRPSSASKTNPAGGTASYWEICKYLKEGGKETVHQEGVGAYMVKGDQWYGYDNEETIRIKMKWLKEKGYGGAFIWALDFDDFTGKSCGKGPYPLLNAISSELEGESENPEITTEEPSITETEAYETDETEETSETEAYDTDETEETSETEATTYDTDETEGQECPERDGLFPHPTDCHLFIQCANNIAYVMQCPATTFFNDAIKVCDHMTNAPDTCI
Description: Inhibition of Brugia malayi chitinase using 4-methylumbelliferyl-N-N'-N''-beta-chitotrioside as substrate assessed as release of 4-methylumbelliferone at 10 uM measured for 10 mins by fluorescence assay.

Series [3] concerns the target T2, Chitinase (Onchocerca volvulus, UniProt Q25615).
T2 sequence (Q25615 whole entry): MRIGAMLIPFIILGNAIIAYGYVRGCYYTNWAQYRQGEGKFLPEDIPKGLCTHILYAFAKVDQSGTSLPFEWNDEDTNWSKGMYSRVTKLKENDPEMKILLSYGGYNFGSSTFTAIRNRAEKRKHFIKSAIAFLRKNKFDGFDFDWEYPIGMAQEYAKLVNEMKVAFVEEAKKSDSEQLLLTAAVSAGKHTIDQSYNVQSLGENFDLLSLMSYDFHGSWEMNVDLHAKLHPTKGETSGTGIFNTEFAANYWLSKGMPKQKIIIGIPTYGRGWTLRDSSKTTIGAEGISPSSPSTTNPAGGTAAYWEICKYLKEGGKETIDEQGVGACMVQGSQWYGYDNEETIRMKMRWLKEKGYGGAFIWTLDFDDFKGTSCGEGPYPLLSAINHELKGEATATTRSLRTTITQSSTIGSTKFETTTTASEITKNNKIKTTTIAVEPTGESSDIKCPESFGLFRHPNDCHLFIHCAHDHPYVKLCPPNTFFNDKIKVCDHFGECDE
The series is described as follows: Inhibition of L3 larval stage of Onchocerca volvulus chitinase using 4-methylumbelliferyl-N-N'-N''-beta-chitotrioside as substrate assessed as release of 4-methylumbelliferone measured for 10 mins by fluorescence assay.

Another series concerns Entamoeba histolytica. The series is described as follows: Inhibition of Entamoeba histolytica chitinase using 4-methylumbelliferyl-N-N'-N''-beta-chitotrioside as substrate assessed as release of 4-methylumbelliferone at 10 uM measured for 10 mins by fluorescence assay.
Series [4] concerns Onchocerca volvulus. Description: Antionchocerciasis activity against L3 larval stage of Onchocerca volvulus assessed as inhibition of parasite molting at 10 uM treated for 24 hrs prior to complete medium and PBMC addition measured after 6 days by inverted microscopic analysis. The format is functional. In short, it runs like this:
(§1)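 O. volvulus L3 larvae in wells, 2−3 wells per condition with on average 5−10 larvae each, exposed to inhibitor. Molting counted and expressed as percent molting.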

Series [5] relates to Onchocerca volvulus. The series is described as follows: Antionchocerciasis activity against L3 larval stage of Onchocerca volvulus assessed as prevention of L3 cuticle shedding at 100 uM treated for 24 hrs prior to complete medium and PBMC addition measured after 6 days by inverted microscopic analysis. The class given is functional, organism-based. In short, it runs like this: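 O. volvulus L3 larvae in 2–3 wells, on average 5–10 larvae per well; read-out is percent molting across the wells.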

Series [6] deals with T3, Chitinase (Onchocerca volvulus) (UniProt Q25615).
T3 sequence (whole entry): T2 sequence (Q25615 whole entry)
The series is described as follows: Inhibition of L3 larval stage of Onchocerca volvulus chitinase using 4-methylumbelliferyl-N-N'-N''-beta-chitotrioside as substrate assessed as release of 4-methylumbelliferone at 10 uM measured for 10 mins by fluorescence assay. The format is tissue-based. The method, boiled down:
(§2)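 OvCHT1 activity read by fluorescence, inhibitors tested at 10 and 5 μM.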

The test system of series [7] is Onchocerca volvulus. The series is described as follows: Antionchocerciasis activity against L3 larval stage of Onchocerca volvulus assessed as inhibition of parasite molting at 1 uM treated for 24 hrs prior to complete medium and PBMC addition measured after 6 days by inverted microscopic analysis. The format is functional. In short, it runs like this: as §1
Series [8] concerns the target T2, Chitinase. The series is described as follows: Competitive inhibition of L3 larval stage of Onchocerca volvulus chitinase using 4-methylumbelliferyl-N-N'-N''-beta-chitotrioside as substrate assessed as release of 4-methylumbelliferone measured for 10 mins by Dixon plot analysis.
The subject of series [9] is HEK-293T. Description: Cytotoxicity against HEK293T/17 cells at 5 uM after 0.5 to 24 hrs by MTS assay. The format is cell-based. Particulars: human. For orientation: Tetrazolium dyes change colour on reduction, which living cells bring about.
Series [10] has as its target T3, Chitinase (Onchocerca volvulus). Description: Inhibition of L3 larval stage of Onchocerca volvulus chitinase using 4-methylumbelliferyl-N-N'-N''-beta-chitotrioside as substrate assessed as release of 4-methylumbelliferone at 5 uM measured for 10 mins by fluorescence assay. In short, it runs like this: as §2
For series [11], the system named is Caenorhabditis elegans. The series is described as follows: Drug level in late stage L4 Caenorhabditis elegans treated with 2-(Cyclopropylmethyl)-7-methoxy-1-methyl-9H-pyrido[3,4-b]indol-2-ium bromide at 10 uM after 6 hrs by LC-MS analysis. The conditions noted are these: in vivo. The format is ADME, organism-based. The method, boiled down:
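Late-stage L4 C. elegans were exposed to 10 μM compound (equivalent to 2 nmol/mg worm) for 6 h. Worm homogenates were quantified by LC–MS and expressed as nmol/mg worm, mean ± SD, n = 3.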

Series [12] relates to Caenorhabditis elegans. The series is described as follows: Drug uptake in late stage L4 Caenorhabditis elegans at 10 uM after 6 hrs by LC-MS analysis. The format is ADME, organism-based. The conditions noted are these: in vivo. The method, boiled down: (§3)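 Late-stage L4 C. elegans incubated 6 h with 10 μM inhibitor (equivalent to 2 nmol/mg worm). Worm homogenates quantified by LC−MS and also searched for metabolites (7-O-dealkylation, aromatic ring and N²-oxidation products). Uptake expressed as nmol/mg worm, mean ± SD, n = 3.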

In series [13] the test system is Caenorhabditis elegans. Description: Drug metabolism in late stage L4 Caenorhabditis elegans assessed as formation of 7-O-dealkylated, aromatic ring, and N2-oxidized metabolite at 10 uM after 6 hrs by LC-MS analysis. Particulars: in vivo. The format is ADME, organism-based. In short, it runs like this:
as §3

Series [14] has as its system Caenorhabditis elegans. Description: Drug metabolism in late stage L4 Caenorhabditis elegans assessed as formation of 7-methoxy-1-methyl-9H-pyrido[3,4-b]indole at 10 uM after 6 hrs by LC-MS analysis. The class given is ADME, organism-based. Particulars: in vivo. The method, boiled down:
as §3

The inhibition is the relative decrease from the control value, in per cent. The IC50 is the concentration that gives 50% inhibition. Turning to `Cc1nccc2c3ccc(OCc4ccc(Cl)cc4)cc3n(Cc3ccc(Cl)cc3)c12`, the result in the series with HEK-293T [1] was inactive. The inhibition entry (in series [2]; in the series on Entamoeba histolytica; in the series on Onchocerca volvulus [4]) was “inactive” each time. For the same molecule, the IC50 on Chitinase [3] was 2.08 µM. For the same molecule, the outcome in the series with Onchocerca volvulus [5] was Active.
On to `Cc1c2[nH]c3ccccc3c2cc[n+]1C`, for which, in [6], the inhibition result is “inactive”.
Consider `Cc1c2[nH]c3ccccc3c2cc[n+]1Cc1ccc(C(F)(F)F)cc1`, for which the inhibition entry in [6] is “inactive”.
As for `Cc1[nH]ccc2c1[nH]c1cc(=O)ccc12` [HARMOL], the result in the series on HEK-293T [1] was Active. In addition, the inhibition entry (in series [2]; with Entamoeba histolytica) was “inactive” throughout. Further, the 50% inhibitory concentration (IC50) at Chitinase [3] stood at 7.08 µM. Besides, the inhibition at 10 µM with Onchocerca volvulus [4] stood at 61%.
As for `Cc1c2[nH]c3ccccc3c2cc[n+]1Cc1ccccc1`, the inhibition entry in [6] was “inactive”.
In the case of `COc1ccc2c3ccnc(C)c3n(Cc3ccc(Cl)cc3)c2c1`, the inhibition entry in series [6] is “inactive”.
On to `Cc1nccc2c1[nH]c1ccccc12` [HARMAN], for which the result with HEK-293T [1] was inactive. The IC50 at Chitinase [3] was determined as 7.33 µM. For the same molecule, in the series on Onchocerca volvulus [4], the inhibition entry is “inactive”. Moreover, the outcome with Onchocerca volvulus [5] was Active.
On to `CCNS(=O)(=O)c1ccc2[nH]c3cnccc3c2c1`, for which the inhibition result in [6] was “inactive”.
For `c1ccc2c(c1)[nH]c1cnccc12` [NORHARMANE], in the series on HEK-293T [1], the result was inactive. Also, at Chitinase [3], the IC50 was 8.46 µM. The inhibition entry in the series on Onchocerca volvulus [4] was “inactive”. Besides, the result with Onchocerca volvulus [5] was Active.
One may read the Ki as a measure of affinity in units of concentration, obtained from inhibition or displacement. As for `Cc1c2[nH]c3cc(OCc4ccc(Cl)cc4)ccc3c2cc[n+]1Cc1ccc(Cl)cc1.[Br-]`, the result in the series on HEK-293T [1] was Active. For the same molecule, the inhibition result (in series [2]; in the series with Entamoeba histolytica; in the series on Onchocerca volvulus [4]) was “Active” throughout. The inhibition at 1 µM with Onchocerca volvulus [7] came to 27%. Moreover, the IC50 on Chitinase [3] was 1.43 µM. Moreover, the Ki on Chitinase [8] stood at 0.98 µM. Also, in the series on HEK-293T [9], the Activity entry is “Non-toxic”.
As for `Cc1nccc2c1[nH]c1cc(OCC3CC3)ccc12`, the inhibition entry in series [6] is “inactive”.
Turning to `Cc1nccc2c3ccccc3n(C)c12`, the inhibition entry in series [6] was “inactive”.
On the same count and under the same terms, the same measure for `O=S(=O)(NC1CCCC1)c1ccc2[nH]c3cnccc3c2c1`: “inactive”.
Regarding `Cc1c2[nH]c3ccccc3c2cc[n+]1Cc1ccc(Cl)cc1`, the inhibition entry in [10] is “inactive”.
As for `COc1ccc2c(c1)[nH]c1c(C)nccc12` [HARMINE], in the series with HEK-293T [1], the outcome was Active. This molecule also displayed a Drug uptake in the series on Caenorhabditis elegans [11] of 0.052 nmol/mg. Further, the inhibition entry (in series [2]; in the series on Entamoeba histolytica) was “inactive” each time. Moreover, the IC50 at Chitinase [3] came out at 7.06 µM. On Chitinase [8], the Ki worked out at 3.78 µM. Besides, the inhibition at 10 µM in the series with Onchocerca volvulus [4] is 57%.
For the molecule `O=S(=O)(Nc1ccc(Cl)cc1)c1ccc2[nH]c3cnccc3c2c1`, the inhibition entry in [6] is “inactive”.
For the molecule `Cc1ccc(NS(=O)(=O)c2ccc3[nH]c4cnccc4c3c2)cc1`, the inhibition result in [6] is “inactive”.
Take `Cc1nccc2c3ccccc3n(Cc3ccc(Cl)cc3)c12`: in series [6], the inhibition result was “inactive”.
Take `COc1ccc2c(c1)[nH]c1c(C)[n+](Cc3ccc(Cl)cc3)ccc12.[Br-]`: the outcome in the series on HEK-293T [1] was Active. Moreover, the inhibition at 1 µM in the series on Onchocerca volvulus [7] worked out at 45%. Also, the IC50 on Chitinase [3] turned out to be 3.49 µM. Also, the inhibition entry with Onchocerca volvulus [4] was “Active”. Besides, the Activity result with HEK-293T [9] is given as “Non-toxic”. The same molecule displayed a Drug uptake in the series on Caenorhabditis elegans [12] of 0.22 nmol/mg.
In the case of `COc1ccc2c(c1)[nH]c1c(C)[n+](CC3CC3)ccc12.[Br-]`, in the series on HEK-293T [1], the outcome was Active. The Drug metabolism result in the series with Caenorhabditis elegans [13] is reported as “metabolite_notdetected”; in the series with Caenorhabditis elegans [14], “metabolite_detected”. For the same molecule, the inhibition entry (in [2]; with Onchocerca volvulus [7]; in the series with Entamoeba histolytica) was “inactive” in each case. At Chitinase [3], the IC50 is 3.57 µM. In addition, the inhibition entry in the series on Onchocerca volvulus [4] was “Active”. In addition, the Activity result in the series with HEK-293T [9] was “Non-toxic”. Besides, the Drug uptake in the series with Caenorhabditis elegans [12] amounted to 0.033 nmol/mg.
On to `Cc1nccc2c1[nH]c1cc(OCc3ccc(Cl)cc3)ccc12`, for which the inhibition result in series [6] is “inactive”.
Regarding `Cc1c2[nH]c3ccccc3c2cc[n+]1CC1CC1`, the inhibition entry in series [10] was “inactive”.
Turning to `COc1ccc2c3ccnc(C)c3n(CC3CC3)c2c1`, the inhibition result in series [6] is “inactive”.
With `N#CC(C#N)=NNc1cccc(Cl)c1`, in the series with HEK-293T [1], the result was Active.
Regarding `Cc1nccc2c3ccccc3n(CC3CC3)c12`, in series [10], the inhibition result was “inactive”.
Consider `Cc1nccc2c3ccccc3n(Cc3ccccc3)c12`, for which, in series [6], the inhibition result was “inactive”.
Take `O=S(=O)(Nc1ccccc1)c1ccc2[nH]c3cnccc3c2c1`: the inhibition entry in series [6] was “inactive”.
